# Diaph act CS: activates diaphorase or chemically reduces, flagging diaphorase assay artifacts. Diaphorase/resazurin coupled assay, resorufin fluorescence, 16 min; stronger effect = higher value; 1 = vehicle wells, 0 = NADH-free wells. activation factor at 20 µM. hit rate 0.005% among 190,000. AID 1229;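 active = diaphorase activity raised at least twofold by the compound at 20 µM; inactive = activation factor below 2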
#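 Test system: Clostridium kluyveri diaphorase, purified enzyme. Buffer or medium: 50 mM HEPES pH 7.4 buffer plus MgCl2 and Tween 20. Also added: 0.114 mM NADH and 0.1 mM resazurin, final amounts. Dosing: compound 20 µM once, DMSO 1%. Schedule: 16 min enzyme reaction, ambient temperature. Detection: fluorescence of resorufin, 544 nm excitation, 590 nm emission.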
# G6PDH CS: counter-screen for G6PDH assay hits: L. mesenteroides G6PDH inhibition | Purified L. mesenteroides G6PDH, diaphorase/resazurin coupled fluorescence, 45 min | inhibition, % at 5 µM | hit rate 0.12% among 200,000 | AID 1020
# WT yeast gro inh: growth inhibition of WT yeast, mitochondrial fusion screen; mitochondrial fusion phenotypic screen, WT strain; inhibition, % at 10 µM; hit rate 2.1% among 190,000; AID 1362; in the data active = inhibition above about 58%; tested in S. cerevisiae
# L major viab: inhibitors of Leishmania major promastigote growth. Leishmania major promastigotes, resazurin fluorescence viability. inhibition, % at 10 µM. hit rate 9% among 200,000;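 note: promastigotes grown with compound for 44 hours at 28 °C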
# Diaphorase inh: diaphorase inhibition or chemical oxidation counter-screen | diaphorase resazurin-to-resorufin fluorescence, NADH, 16 min; bacterial (C. kluyveri) enzyme, not human | inhibition, % at 20 µM | hit rate 0.69% among 190,000 | AID 1217;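 active = primary screen inhibition at 20 µM above a set limit, cut at about 50% in these data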;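 note: plate controls were DMSO with full reaction for no effect and wells lacking NADH for full effect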
#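 System: Diaphorase enzyme from Clostridium kluyveri | Amount: Enzyme working solution with 0.14 U/mL diaphorase | Benchmarks: No-NADH positive control and DMSO neutral control | Signal: Fluorescence of resorufin formed from resazurin, Ex 544/Em 590 nm | Schedule: 16-min room-temperature incubation before reading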
# * marks the source's active call; other numbers are inactive results; . = no result shown. Shown are actives, neighbours in structure and some others; about 11% of the full set was active somewhere. Cut-off read from the data, not from the text of the source, unless noted: active = inhibition above about 50%; inactive = the rest.
SMILES,Diaph act CS,G6PDH CS,WT yeast gro inh,L major viab,Diaphorase inh
Cc1c(/C(O)=C2/C(=O)C(=O)N(CCN3CCOCC3)C2c2ccccn2)cnn1-c1ccccc1 (centres undefined),0.9,8,1,-5,10
CC1CN(Cc2ccccc2)c2ccccc2NC1=S (centres undefined),0.9,19,67*,10,13
COc1ccc(OCC(O)Cn2c(=N)n(Cc3ccccc3)c3ccccc32)cc1 (centres undefined),1,-40,-1,101*,0
CC(C)CC(NS(=O)(=O)c1ccc2c(c1)oc(=O)n2C)C(=O)N1CC=C(c2ccccc2)CC1 (centres undefined),0.7,8,22,86*,30
Cc1cc(/C=N/n2cnnc2)c(C)n1-c1ccccc1,1,5,-15,23,0
O=C(COC(=O)CCSc1ccccc1)Nc1ccc(F)cc1Cl,0.8,-2,7,53*,17
O=S(=O)(NCCSCc1ccc(Cl)cc1Cl)c1ccc2c(c1)OCCO2,0.7,4,73*,1,25
O=C1/C(=C/c2c[nH]c3ccccc23)CCC/C1=C\c1c[nH]c2ccccc12,0.8,17,48,84*,18
CCN(c1ccccc1)S(=O)(=O)c1ccc(C(=O)Oc2ccc(C(C)=O)cc2)cc1,0.9,-19,-3,50*,13
C=CCN1C(=O)C(Cc2ccc(OCC)cc2)S/C1=N\N=C\c1cccs1 (centres undefined),0.8,0,32,1,23
O=C(O)CN1C(=O)SC(Nc2ccccc2C(=O)O)C1=O (centres undefined),0.9,2,11,-7,9
CCOc1ccc(N=C(/C(C(=O)C(=O)N2CCOCC2)=C(\O)c2ccccc2)c2ccccc2)cc1,1,10,20,-10,3
COc1cccc(OCCN2CCN(c3ncnc4c3cnn4-c3ccccc3)CC2)c1,0.9,4,59*,20,6
Cc1ccc(C2C(C(=O)c3cccs3)=C(O)C(=O)N2c2nnc(C)s2)cc1 (centres undefined),1.1,10,-3,-5,-9
O=C(COc1ccccc1[N+](=O)[O-])N/N=C/C=C/c1ccco1,0.8,1,71*,-8,15
O=C(/C=C/Nc1ccc(Cc2ccc(N/C=C/C(=O)C(F)(F)F)cc2)cc1)C(F)(F)F,0.9,5,2,-5,6
CN(C)c1ccc(/C=N/N=C2/NC(=O)/C(=C/c3ccc([N+](=O)[O-])cc3)S2)cc1,1.1,2,17,-3,-10
O=C(Cn1nc(-c2ccccc2)nc1-c1ccccc1)OC1CCCCC1,0.9,5,31,32,9
COC(=O)c1ccc(N/C=C\C(=O)c2ccc3c(c2)OCO3)cc1,1.1,21,-7,-6,-5
CCCCC[n+]1cccc2c3ccccc3ccc21,1,4,44,100*,-4
COc1cc([N+](=O)[O-])ccc1NC(=O)CN(C)C,0.9,13,6,-2,12
CC(C)Nc1nc(NC(N)=S)nc(NC(C)C)n1,0.9,1,-7,-1,9
O=C(/C=C/c1ccccc1Cl)Nc1ccncc1,0.8,4,13,100*,15
Cc1cc(Cl)ccc1NC(=S)N1CCN(Cc2ccc3c(c2)OCO3)CC1,0.9,19,56,87*,7
CN1CCN(c2ccccc2NC(=O)c2ccc(-c3ccc(Cl)cc3Cl)o2)CC1,1,2,71,99*,0
SMILES,Diaph act CS,G6PDH CS,WT yeast gro inh,L major viab,Diaphorase inh
O=C(CSc1nnc(-c2ccccc2F)n1CCc1ccccc1)Nc1ccc2[nH]c(=O)[nH]c2c1,0.9,12,15,41,14
CC1CN(CC(=O)Nc2cccc(C(=O)Nc3cccc(C(F)(F)F)c3)c2)CC(C)O1 (centres undefined),0.8,-1,-10,13,19
Cc1nc(NC(=O)CSc2nnc(Cn3nnc4ccccc43)n2C)sc1C,0.9,-13,3,4,5
CC[n+]1c(C)sc2cc(C)ccc21,0.5,8,0,-1,54*
O=C(Cc1csc(-c2ccccc2)n1)Nc1ccc(C(F)(F)F)cc1,0.8,6,2,87*,15
CCOC(=O)c1c(NC(=S)Nc2ccccc2)sc2c1CCCCC2,0.8,3,8,-8,15
CC(C)(C)OC(=O)C(Cc1ccc(OC(C)(C)C)cc1)NC(=O)CNC(=O)CNC(=O)OCc1ccccc1 (centres undefined),0.8,-1,-9,32,16
c1ccc(-c2csc3ncnc(N4CCc5ccccc5C4)c23)cc1,1,5,70*,89*,4
O=C1/C(=C/c2ccccc2)Nc2ccccc21,1,2,0,2,0
Cc1ccc(OCCN2C(=O)c3ccccc3C2=O)c([N+](=O)[O-])c1,1,4,6,-5,4
CCOC(=O)c1ccc(CNCc2ccccc2)cc1,1,8,-25,100*,2
COc1ccc(-c2nc(NC(=O)c3ccc(OCC(=O)N4CCOCC4)c(OC)c3)sc2C)cc1,0.9,8,-4,61*,14
CCOc1ccccc1Nc1nc(-c2sc(NC(=O)c3ccco3)nc2C)cs1,0.8,7,4,99*,19
Cc1ccc(C(C(=O)NC(C)(C)C)N(Cc2cccs2)C(=O)c2csnn2)cc1 (centres undefined),.,.,.,7,.
CC(C)CNC(=S)NC1CC2CCCC(C1)N2C1CCCCC1 (centres undefined),0.9,-3,13,52*,6
Cc1ccc(-c2nc(CSc3nc4ccccc4c(=O)n3CCO)cs2)cc1,0.8,-1,60*,62*,22
O=c1c(Br)c(Br)cnn1-c1ccccc1,0.9,8,32,101*,11
Cc1cc2c(c(=O)o1)C(c1cccs1)C(C#N)=C(N)O2 (centres undefined),1,-6,-10,62*,4
Cc1ccc(NC(=O)CCSCCc2ccccn2)cc1,0.9,2,5,-5,10
COc1ccc(NS(=O)(=O)c2ccc(NC(=O)c3cnn4c(C(F)F)cc(-c5ccc(C)cc5)nc34)cc2)cc1,1,0,-45,-1,4
O=C(COC(=O)c1nc(Cl)ccc1Cl)Nc1ccccc1OC(F)F,0.9,5,3,-2,8
CC(C)C(C(=O)NCc1ccco1)N(C(=O)CNS(=O)(=O)c1ccc(Cl)cc1)C1CCCC1 (centres undefined),0.9,13,-37,89*,11
CN(c1cccc(NC(=O)c2ccc(N(C)S(=O)(=O)c3ccccc3)cc2)c1)S(C)(=O)=O,0.8,4,-15,62*,21
O=C(Nc1nnc(C2=COCCO2)o1)c1ccc(Cl)cc1,1,0,60*,4,4
O=C(Nc1cccnc1)c1cccc(S(=O)(=O)N2CCc3ccccc32)c1,0.9,0,6,34,11

# High-throughput results from PubChem BioAssay.
